Experimental data published in ChEMBL document CHEMBL1141369, “Salinosporamides D-J from the marine actinomycete Salinispora tropica, bromosalinosporamide, and thioester derivatives are potent inhibitors of the 20S proteasome” (J Nat Prod, 2007).
pIC50: −log10 of the molar value.

How the values were obtained:
[1] = Inhibition of CT-L activity of rabbit muscle 20S proteasome; type: tissue-based, Oryctolagus cuniculus, Muscle tissue
Outline: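 Serially diluted compound added in duplicate and preincubated 5 min at 37 °C. Reaction started with Suc-LLVY-AMC at 20 µM final, fluorescence read at ex 390/em 460 nm. IC50 from sigmoidal variable-slope fit, mean ± SD of at least three independent experiments.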

RPMI-8226 = assay: Cytotoxicity against human RPMI 8226 cells; type: cell-based
Outline: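 Seeded at 2 × 10^4 cells/well, then serially diluted compound added in triplicate for 48 h. Growth read by resazurin reduction (fluorescence). IC50 = concentration giving 50% of maximal observed growth inhibition, from sigmoidal dose-response fit.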

## CC[C@H]1C(=O)N[C@](C(=O)SCCC(=O)OC)([C@@H](O)[C@@H]2C=CCCC2)[C@@]1(C)O
[1]
  pIC50: 7.30
RPMI-8226
  pIC50: 5.10

## COC(=O)[C@@H](CSC(=O)[C@]1([C@@H](O)[C@@H]2C=CCCC2)NC(=O)[C@H](CCCl)[C@]1(C)O)NC(C)=O
[1]
  pIC50: 8.40
RPMI-8226
  pIC50: 8.01

## COC(=O)CCSC(=O)[C@]1([C@@H](O)[C@@H]2C=CCCC2)NC(=O)[C@@H]2CCO[C@@]21C
[1]
  pIC50: 6.64
RPMI-8226
  pIC50: 5.12

## COC(=O)CCSC(=O)[C@]1([C@@H](O)[C@@H]2C=CCCC2)NC(=O)[C@H](CCCl)[C@]1(C)O
[1]
  pIC50: 8.03
RPMI-8226
  pIC50: 7.96

## C[C@@]12OC(=O)[C@]1(CC1C=CCCC1)NC(=O)[C@@H]2CCCl (stereo not given in full) [SALINOSPORAMIDE J]
[1]
  pIC50: 7.28
RPMI-8226
  pIC50: 6.60
